Active and inactive are the calls of the source. The calls are words filed in the database; no cut-off is given here.
Legend:
[1] = Ratio of drug level from brain to plasma in Sprague-Dawley rat at 10 mg/kg, po after 2 hrs; type: ADME, organism-based; set-up: dose 10 mg/kg, route oral
Procedure, shortened: (§1)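 Male SD rats (7-10 weeks, 200-400 g) dosed orally at 10 mg/kg in 0.5% methylcellulose; at 2 h aortic blood taken under isoflurane. Plasma, brain homogenate (sonicated in water) and CSF deproteinized with 3-fold ethanol plus internal standard, -20 °C 20 min, centrifuged; LC/MS/MS with relative calibration curve. Mean, n = 2-3.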

[2] = biological target: T1, Neuropeptide Y receptor type 2 (Homo sapiens, UniProt P49146); experiment: Binding affinity to human neuropeptide Y2 receptor
T1 sequence (P49146 whole entry): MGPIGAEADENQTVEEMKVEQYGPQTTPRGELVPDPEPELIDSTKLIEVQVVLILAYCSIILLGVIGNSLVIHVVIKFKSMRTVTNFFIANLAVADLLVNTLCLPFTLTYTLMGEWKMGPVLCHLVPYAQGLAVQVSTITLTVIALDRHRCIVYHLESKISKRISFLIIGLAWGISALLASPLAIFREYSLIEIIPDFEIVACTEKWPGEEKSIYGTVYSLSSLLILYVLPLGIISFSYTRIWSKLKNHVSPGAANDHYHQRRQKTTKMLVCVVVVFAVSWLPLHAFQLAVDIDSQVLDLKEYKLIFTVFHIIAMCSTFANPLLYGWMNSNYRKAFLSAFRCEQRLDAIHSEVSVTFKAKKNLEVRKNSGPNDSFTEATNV

[3] = AUC (0 to infinity) in rhesus monkey at 1 mg/kg, po administered as single dose; type: ADME, organism-based, Macaca mulatta; set-up: dose 1 mg/kg, route oral, time infinity; conditions: plasma
[4] = Octanol-water distribution coefficient, log D at pH 7.4; type: physicochemical
[5] = biological target: T2, Neuropeptide Y receptor type 1 (Homo sapiens, UniProt P25929); experiment: Binding affinity to human neuropeptide Y1 receptor
T2 sequence (P25929 whole entry): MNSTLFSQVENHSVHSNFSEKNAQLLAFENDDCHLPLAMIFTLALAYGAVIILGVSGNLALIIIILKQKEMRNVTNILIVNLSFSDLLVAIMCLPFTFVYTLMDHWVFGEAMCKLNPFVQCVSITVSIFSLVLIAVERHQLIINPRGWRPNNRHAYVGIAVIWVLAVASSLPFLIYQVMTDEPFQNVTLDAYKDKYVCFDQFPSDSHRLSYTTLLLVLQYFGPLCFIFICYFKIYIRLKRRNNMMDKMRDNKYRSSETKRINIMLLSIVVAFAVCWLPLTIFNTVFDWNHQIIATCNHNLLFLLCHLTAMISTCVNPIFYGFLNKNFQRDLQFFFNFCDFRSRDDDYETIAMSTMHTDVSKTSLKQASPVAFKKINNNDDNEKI

Canis familiaris [6] = experiment: Cardiotoxicity in Beagle dog assessed as change in left ventricular systolic pressure at 5 mg/kg, iv; type: toxicity, organism-based, Canis lupus familiaris, Heart left ventricle; set-up: dose 5 mg/kg, route intravenous; conditions: in vivo
Canis familiaris [7] = experiment: Cardiotoxicity in Beagle dog assessed as adverse events at 2 mg/kg, iv; type: toxicity, organism-based, Canis lupus familiaris; set-up: dose 2 mg/kg, route intravenous; conditions: in vivo
Canis familiaris [8] = experiment: Cardiotoxicity in Beagle dog assessed as change in mean arterial pressure at 5 mg/kg, iv; type: toxicity, organism-based, Canis lupus familiaris, Artery; set-up: dose 5 mg/kg, route intravenous; conditions: in vivo
Canis familiaris [9] = experiment: Cardiotoxicity in Beagle dog assessed as prolongation of QTc interval at 5 mg/kg, iv; type: toxicity, organism-based, Canis lupus familiaris; set-up: dose 5 mg/kg, route intravenous; conditions: in vivo
[10] = Cmax in Sprague-Dawley rat at 1 mg/kg, iv and 1 mg/kg, po administered as single dose; type: ADME, organism-based; conditions: in vivo
[11] = Volume of distribution at steady state in rhesus monkey at 1 mg/kg, po and 0.3 mg/kg, iv administered as single dose; type: ADME, organism-based, Macaca mulatta; conditions: in vivo, read-out: Vdss
[12] = Cmax in Beagle dog at 5 mg/kg, iv; type: ADME, organism-based, Canis lupus familiaris; set-up: dose 5 mg/kg, route intravenous; conditions: in vivo
Mus musculus [13] = experiment: Reduction in body weight in moderately high fat diet-induced obese C57BL/6J mouse model at 3 mg/kg, po qid for 5 days followed by BID for 15 days; type: functional, organism-based; set-up: dose 3 mg/kg
Mus musculus [14] = experiment: Reduction in body weight in moderately high fat diet-induced obese C57BL/6J mouse model at 10 mg/kg, po qid for 5 days followed by BID for 15 days; type: functional, organism-based; set-up: dose 10 mg/kg
Rattus norvegicus [15] = experiment: Inhibition of D-[Trp34]NPY-induced acute food intake in Sprague-Dawley rat at 0.1 mg/kg, po pretreated 2 hrs prior to D-[Trp34]NPY challenge measured after 2 hrs; type: functional
Procedure, shortened: (§2)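 SD rats (10-15 weeks) with stereotaxic third-ventricle cannula, tested ≥1 wk post-surgery in light cycle. Oral dose in 0.5% methylcellulose, then 2 h later D-Trp34NPY 1 µg/0.4 µL in aCSF into third ventricle; food intake over 2 h. Mean ± SEM, n = 5-9; Dunnett's test versus agonist-only group.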

[16] = Plasma concentration in Sprague-Dawley rat at 10 mg/kg, po after 2 hrs; type: ADME, organism-based; set-up: dose 10 mg/kg, route oral; procedure, shortened: as §1
[17] = Bioavailability in rhesus monkey at 1 mg/kg, po and 0.3 mg/kg, iv administered as single dose; type: ADME, organism-based, Macaca mulatta; conditions: in vivo
[18] = Plasma clearance in rhesus monkey plasma at 0.3 mg/kg, iv administered as single dose; type: ADME, organism-based, Macaca mulatta; set-up: dose 0.3 mg/kg, route intravenous
[19] = Plasma clearance in Sprague-Dawley rat plasma at 1 mg/kg, iv administered as single dose; type: ADME, organism-based; set-up: dose 1 mg/kg, route intravenous
[20] = biological target: Neuropeptide Y receptor type 4 (Homo sapiens, UniProt P50391); experiment: Binding affinity to human neuropeptide Y4 receptor
Canis familiaris [21] = experiment: Cardiotoxicity in Beagle dog assessed as change in cardiac output pressure at 5 mg/kg, iv; type: toxicity, organism-based, Canis lupus familiaris, Heart; set-up: dose 5 mg/kg, route intravenous; conditions: in vivo
Rattus norvegicus [22] = experiment: Inhibition of D-[Trp34]NPY-induced acute food intake in Sprague-Dawley rat at 0.3 mg/kg, po pretreated 2 hrs prior to D-[Trp34]NPY challenge measured after 2 hrs; type: functional; procedure, shortened: as §2
Cerebrospinal fluid = experiment: Drug level in Sprague-Dawley rat cerebrospinal fluid at 10 mg/kg, po after 2 hrs; type: ADME, organism-based; set-up: dose 10 mg/kg, route oral; conditions: in vivo, 2 h; procedure, shortened: as §1
Rattus norvegicus [23] = experiment: Inhibition of D-[Trp34]NPY-induced acute food intake in Sprague-Dawley rat at 1 mg/kg, po pretreated 2 hrs prior to D-[Trp34]NPY challenge measured after 2 hrs; type: functional; procedure, shortened: as §2
Canis familiaris [24] = experiment: Cardiotoxicity in Beagle dog assessed as change in femoral blood flow at 5 mg/kg, iv; type: toxicity, organism-based, Canis lupus familiaris; set-up: dose 5 mg/kg, route intravenous; conditions: in vivo
[25] = Bioavailability in Sprague-Dawley rat at 1 mg/kg, iv and 1 mg/kg, po administered as single dose; type: ADME, organism-based; conditions: in vivo
Brain = experiment: Drug level in Sprague-Dawley rat brain at 10 mg/kg, po after 2 hrs; type: ADME, organism-based; set-up: dose 10 mg/kg, route oral; conditions: in vivo; procedure, shortened: as §1
[26] = Metabolic stability in rat hepatocytes assessed as hepatic clearance by serum incubation method; type: ADME, cell-based, Liver, Hepatocyte
Canis familiaris [27] = experiment: Cardiotoxicity in Beagle dog assessed as change in cardiac contractility pressure at 5 mg/kg, iv; type: toxicity, organism-based, Canis lupus familiaris, Heart; set-up: dose 5 mg/kg, route intravenous; conditions: in vivo
[28] = Volume of distribution at steady state in Sprague-Dawley rat at 1 mg/kg, iv and 1 mg/kg, po administered as single dose; type: ADME, organism-based; conditions: in vivo, read-out: Vdss
Mus musculus [29] = experiment: Reduction in body weight in moderately high fat diet-induced obese Y5 receptor-deficient mouse model at 3 mg/kg, po BID 15 days; type: functional, organism-based; set-up: dose 3 mg/kg
[30] = Cmax in Beagle dog at 2 mg/kg, iv; type: ADME, organism-based, Canis lupus familiaris; set-up: dose 2 mg/kg, route intravenous; conditions: in vivo
[31] = Cmax in rhesus monkey at 1 mg/kg, po and 0.3 mg/kg, iv administered as single dose; type: ADME, organism-based, Macaca mulatta; conditions: in vivo
[32] = AUC (0 to infinity) in Sprague-Dawley rat at 1 mg/kg, po administered as single dose; type: ADME, organism-based; set-up: time infinity, dose 1 mg/kg, route oral; conditions: plasma

Chain of Neuropeptide Y receptor type 4 (P50391 whole entry): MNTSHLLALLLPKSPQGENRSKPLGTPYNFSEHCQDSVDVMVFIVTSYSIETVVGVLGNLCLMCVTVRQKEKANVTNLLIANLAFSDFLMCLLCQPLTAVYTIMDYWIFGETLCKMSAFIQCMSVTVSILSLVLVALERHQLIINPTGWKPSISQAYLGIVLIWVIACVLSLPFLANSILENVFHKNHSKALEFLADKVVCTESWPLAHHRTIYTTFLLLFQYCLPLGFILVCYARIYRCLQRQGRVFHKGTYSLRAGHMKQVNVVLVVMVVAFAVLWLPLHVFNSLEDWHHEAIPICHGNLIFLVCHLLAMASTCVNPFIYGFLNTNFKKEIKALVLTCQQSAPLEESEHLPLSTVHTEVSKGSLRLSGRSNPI

Compound: C[C@@H]1NC(c2cc(C#N)ccn2)=N[C@@]1(c1ccc(F)cc1)c1ccc(F)nc1
- Kp at 2 h [1]: 2.7
- IC50 [2]: > 10 µM
- AUC(0-inf) [3]: 4.6 µM·h
- logD [4]: 3.2
- IC50 [5]: > 10 µM
- Activity (Canis familiaris [6]): 29%
- Activity (Canis familiaris [7]): Non-toxic
- Activity (Canis familiaris [8]): 28%
- Activity (Canis familiaris [9]): 7%
- Cmax [10]: 500 nM
- Vd [11]: 4.4 L/kg
- Cmax [12]: 25000 nM
- Activity (Mus musculus [13]): Active
- Activity (Mus musculus [14]): Active
- inhibition in vivo at 0.1 mg/kg (Rattus norvegicus [15]): 5%
- concentration at 2 h [16]: 2600 nM
- bioavailability [17]: 76%
- clearance [18]: 8 mL/min/kg
- clearance [19]: 20 mL/min/kg
- IC50 [20]: > 10 µM
- Activity (Canis familiaris [21]): 46%
- inhibition in vivo at 0.3 mg/kg (Rattus norvegicus [22]): 54%
- Drug uptake (Cerebrospinal fluid): 0.21 µM
- inhibition in vivo at 1 mg/kg (Rattus norvegicus [23]): 93%
- Activity (Canis familiaris [24]): -32%
- bioavailability [25]: 77%
- Drug uptake (Brain): 7 nmol/g
- CLhep predicted [26]: 18 mL/min/kg
- Activity (Canis familiaris [27]): 50%
- Vd [28]: 6.2 L/kg
- Activity (Mus musculus [29]): inactive
- Cmax [30]: 12000 nM
- Cmax [31]: 590 nM
- AUC(0-inf) [32]: 1.8 µM·h

Reference: ChEMBL document CHEMBL1138528, “Discovery of tetrasubstituted imidazolines as potent and selective neuropeptide Y Y5 receptor antagonists: reduced human ether-a-go-go related gene potassium channel binding affinity and potent antiobesity effect” (J Med Chem, 2009)
